Bioassay records deposited in PubChem BioAssay by Broad Institute.
FGF22 binding: binders of human FGF22 protein, primary screen, FGF22 synaptogenesis inhibitor project, biophysical, thermal shift, single point; 340,000 tested, 1.5% active; Fibroblast growth factor 22 (Homo sapiens), Q9HCT0; recombinant FGF22 thermal shift, SYPRO orange fluorescence; percent of sucrose octasulfate shift, DMSO zero; activity (Tm shift, normalised), % at 9.99 µM;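 active = mean Tm shift, scaled 0 neutral to 100 positive control, at about 1.3% or above, every replicate too, limit read from the data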
Target sequence (Q9HCT0 whole entry, looked up): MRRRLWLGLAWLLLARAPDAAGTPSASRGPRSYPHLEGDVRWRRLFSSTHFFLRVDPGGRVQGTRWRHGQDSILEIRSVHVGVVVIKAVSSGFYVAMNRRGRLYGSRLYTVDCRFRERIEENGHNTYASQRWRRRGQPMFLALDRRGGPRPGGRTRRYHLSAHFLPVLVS
E-sel inducer: E-selectin induction in HUVECs, primary screen, imaging, HUVEC, immunofluorescence imaging, single point. P16581. normalized: neutral wells 0, TNF-alpha wells 100. activation, % at 7.58 µM. 260,000 tested, 0.37% active;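 active = mean E-selectin-positive cell signal at least 10% of the positive control, reached in at least 60% of replicates, without over 20% cell loss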
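Read-out basis: % PE-positive cells; Test system: HUVEC primary endothelial cells; Technique: immunofluorescence imaging; Dosing: single-point compound dose.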
PglD inh: C. jejuni PglD acetyltransferase inhibitors, primary screen, biochemical, DTNB colorimetric, single point; 360,000 tested, 0.098% active; purified PglD enzyme, DTNB colorimetric CoA detection; UDP-N-acetylbacillosamine N-acetyltransferase PglD (Campylobacter jejuni); inhibition, % at 12.5 µM; AID 602405, 2012; in the data active = inhibition above about 16%, passing the limit was not always enough
XiGFP reactiv: activators of inactive X chromosome reactivation, primary screen, imaging, XiGFP fibroblasts, GFP high-content imaging, set 2; XiGFP mouse fibroblasts, % GFP-positive cells imaging, 3 d; cells co-treated with 5-aza-dC sensitizer; scaled so ellipticine positive control = 100%; activation, % at 7.58 µM; 360,000 tested, 0.055% active; AID 743238, 2013;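 active = mean normalized replicate activation at least 10% and every replicate at or above 10%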
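Material: XiGFP fibroblasts, SV40-immortalized. Buffer or medium: DMEM plus 5-aza-dC sensitizer. Compound: single concentration per compound, delivered by pin transfer. Times: 3 days compound exposure. Controls: ellipticine 6 µM.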
DENV2 CPE: inhibitors of DENV2 cytopathic effect, primary screen, cell-based, plate reader, single concentration; DENV2-infected cells, cytopathic effect rescue; CPE inhibition, % at 9.99 µM; 350,000 tested, 1.7% active; in the data active = CPE inhibition above about 20%, passing the limit was not always enough; tested in BHK-21 cells
C2C12 statin: suppressors of statin myotoxicity in C2C12 myotubes, primary screen, cell-based, single point, plate reader | 330,000 tested, 0.78% active | rescue of ATP level, % at 7.49 µM | C2C12 myotubes + simvastatin, ATP luminescence, 48 h; scaled: DMSO 0, geranylgeraniol control 100;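 active = mean ATP rescue above about 67%, or every replicate alone reaching that limit, limit read from the data, passing the limit was not always enough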;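 also: myotubes were challenged with 10 µM simvastatin during compound exposure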
Of the large screens only hits and unclear results are named; the others gave an inactive call. Hits are enriched below; roughly 3.3% of the tested compounds scored in any of these assays.

C[C@@H]1CCCCO[C@@H](CN(C)S(=O)(=O)c2cn(C)cn2)[C@@H](C)CN([C@H](C)CO)C(=O)c2cc(NC(=O)c3ccccc3)ccc2O1	none (no result: C2C12 statin)
O=C(C[C@H]1C[C@H]2c3cc(NC(=O)NC4CCCC4)ccc3O[C@H]2[C@@H](CO)O1)NCC1CC1	none
N#C[C@@H]1[C@H](c2ccc(C#Cc3ccccc3F)cc2)[C@H](CO)N1C(=O)C1CCC1	DENV2 CPE 102
CS(=O)(=O)N1C[C@@H]2C(c3ccccc3)[C@H](C1)N2Cc1ccc(F)cc1 (stereo not given in full)	none (no result: FGF22 binding, E-sel inducer, PglD inh, DENV2 CPE, C2C12 statin)
N#C[C@@H]1[C@H](c2ccc(C#Cc3ccccc3F)cc2)[C@@H](CO)N1C(=O)C1CC1	DENV2 CPE 82
C[C@H](CO)N1C[C@H](C)[C@H](CN(C)CC2CC2)Oc2cc(/C=C/c3ccccc3)ccc2S1(=O)=O	none
CSc1cc(-c2ccc(Cl)cc2)c(C(=O)NC(C)C)s1	C2C12 statin 130.5 (no result: FGF22 binding, E-sel inducer, XiGFP reactiv, DENV2 CPE)
COCC(=O)Nc1ccc2c(c1)OC[C@@H](C)N(C(=O)c1ccncc1)C[C@H](C)[C@@H](OC)CN(C)C2=O	none
C[C@@H]1CN([C@@H](C)CO)C(=O)Cc2cc(NC(=O)Nc3ccccc3)ccc2O[C@@H]1CN(C)C(=O)Nc1ccc(C(F)(F)F)cc1	none
CC(=O)n1cc([C@H]2C=C(C(=O)N3CCN(Cc4ccccc4)CC3)O[C@@H](OCc3ccc(CO)cc3)C2)c2ccccc21	none (no result: E-sel inducer)
CN1C[C@@H]2C[C@@H](c3cccn3-c3nccs3)N3CCC[C@@]23C1=O	FGF22 binding 43, DENV2 CPE inconclusive (no result: E-sel inducer, PglD inh, C2C12 statin)
O=C(Nc1ccccc1F)N[C@@H]1CC[C@@H](CCNC(=O)C2CCCC2)O[C@H]1CO	DENV2 CPE 39
O=C(NCCN1CCOCC1)C(=O)NCC1OCCN1S(=O)(=O)c1ccc(F)cc1 (stereo not given)	none
O=C(Nc1ccccc1F)N[C@@H]1CC[C@H](CCNC(=O)C2CCCC2)O[C@H]1CO	DENV2 CPE 26
O=C(CCNc1n[nH]c(=O)[nH]c1=O)N1CCCCC1	none (no result: FGF22 binding, E-sel inducer, XiGFP reactiv, DENV2 CPE, C2C12 statin)
CC(C)C[C@H]1CNC(=S)N1C[C@H]1CCCN1C[C@H](CC(C)C)N1C[C@H](Cc2ccc(O)cc2)N(CCc2ccccc2)C1=S	DENV2 CPE 39
O=[N+]([O-])c1ccc(C(O)CNC(=S)Nc2ccccc2)cc1 (stereo not given)	none (no result: E-sel inducer, PglD inh, DENV2 CPE, C2C12 statin)
Cc1cc(=O)[nH]c(SCc2nc3ccc([N+](=O)[O-])cc3[nH]2)n1	none (no result: E-sel inducer, PglD inh, C2C12 statin)
CN1[C@@H]2c3ccc(-c4ccccc4F)c(=O)n3C[C@H]1[C@H](CO)[C@H]2C(=O)NCc1ccccn1	none
CCn1ccc(=N)cc1	C2C12 statin 113 (no result: FGF22 binding, E-sel inducer, XiGFP reactiv, DENV2 CPE)
O=C(Cn1cc([N+](=O)[O-])cn1)NCC1CCCO1 (stereo not given)	none (no result: E-sel inducer, C2C12 statin)
CCCCCCC12Cc3cc(OC)c(OC)cc3C(O1)c1c(cc(C)oc1=O)O2 (stereo not given)	none (no result: PglD inh, C2C12 statin)
CCN(CC(=O)Nc1ccc(OC)cc1)C(=O)CSCc1c(C)noc1C	DENV2 CPE 74 (no result: E-sel inducer)
C[C@@H]1CCCCO[C@@H](CN(C)C(=O)c2ccccc2)[C@H](C)CN([C@H](C)CO)C(=O)c2cc(NS(=O)(=O)c3ccc(F)cc3)ccc2O1	DENV2 CPE 22 (no result: C2C12 statin)
COc1cccc(C(=O)Nc2cc(S(=O)(=O)N3CCCCC3)ccc2OC)c1	FGF22 binding 43 (no result: PglD inh)
COc1ccc(NC(=O)Nc2cccc3c2O[C@H](CN(C)S(=O)(=O)c2cn(C)cn2)[C@H](C)CN([C@H](C)CO)C3=O)cc1	none (no result: E-sel inducer, C2C12 statin)
O=C(N/N=C/c1cccc(C(F)(F)F)c1)c1ccc(O)cc1	none (no result: E-sel inducer, PglD inh, C2C12 statin)
O=C(O)CNC(=O)c1ccc(NS(=O)(=O)c2ccc3ccccc3c2)cc1	DENV2 CPE 31 (no result: E-sel inducer)
O=C(NNc1c(F)c(F)cc(F)c1F)C1CCN(S(=O)(=O)c2ccccc2F)CC1	DENV2 CPE 42.9 (no result: E-sel inducer)
C[C@H](NC(=O)C[C@@H]1C[C@@H]2c3cc(NC(=O)NC4CCCC4)ccc3O[C@@H]2[C@@H](CO)O1)c1ccccc1	none
Cc1ccc(S(=O)(=O)NCc2c(Cl)cccc2Oc2ccccc2)cc1	none (no result: FGF22 binding, E-sel inducer, XiGFP reactiv, DENV2 CPE)
COc1ccc(C2(NC(C)=O)CCN(C(=O)c3cccs3)CC2)cc1	C2C12 statin 99 (no result: FGF22 binding, E-sel inducer, XiGFP reactiv, DENV2 CPE)
CCCC(=O)Nc1ccc2c(c1)OC[C@H](C)N(Cc1ccccc1F)C[C@H](C)[C@@H](OC)CN(C)C2=O	DENV2 CPE 21
COCCNC(=O)C[C@@H]1CC[C@@H]2[C@@H](COc3ccc(NC(=O)C4CCOCC4)cc3C(=O)N2C)O1	DENV2 CPE 21
C[C@H]1CN([C@@H](C)CO)C(=O)Cc2cc(NS(=O)(=O)c3ccc(F)cc3)ccc2O[C@H]1CN(C)Cc1ccc(C(=O)O)cc1	none
O=C1c2ccccc2C(=O)N1CCN1CCOCC1	none
COCCn1c(C)cc(C(=O)COC(=O)c2cncc(Br)c2)c1C	C2C12 statin 97.7 (no result: FGF22 binding, E-sel inducer)
Cc1ccc(S(=O)(=O)Nc2cccc3c2O[C@H](CN(C)C(=O)Nc2c(C)noc2C)[C@H](C)CN([C@H](C)CO)C3=O)cc1	none
C[C@@H]1CN(C)C(=O)c2cccc(N(C)C)c2O[C@@H]1CN(C)C	none (no result: FGF22 binding, E-sel inducer, PglD inh, DENV2 CPE, C2C12 statin)
CCOC(=O)c1cnc2c(cnn2C)c1Cl	FGF22 binding 43 (no result: E-sel inducer, PglD inh, C2C12 statin)
Cc1ccc2nc(-c3ccc(-c4cccc(Cl)c4)cc3)c(NCc3ccccc3)n2c1	C2C12 statin 85
CN(Cc1ccccc1)C(=O)CN1C(=O)NC2(CCCc3sccc32)C1=O (stereo not given)	FGF22 binding 43.5 (no result: DENV2 CPE)
Cc1ccnc(NS(=O)(=O)c2ccc(NC(=O)/C=C/c3cccs3)cc2)n1	FGF22 binding 44 (no result: E-sel inducer, PglD inh, C2C12 statin)
O=C(NCC1CCCCC1)[C@@H]1[C@@H](CO)[C@@H]2Cn3c(cccc3=O)[C@@H]2N1C(=O)CC1CC1	none
C[C@@H](NC(=O)C[C@@H]1CC[C@H](NC(=O)C2CCC2)[C@@H](CO)O1)c1ccccc1	none
O=C(Nc1ccccc1N1CCCC1)c1cc(Cl)ccc1Cl	FGF22 binding 45, DENV2 CPE inconclusive (no result: E-sel inducer, PglD inh, C2C12 statin)
COc1ccc(C(=O)c2nc3c(n2O)CCCCC3)cc1	none (no result: FGF22 binding, E-sel inducer, XiGFP reactiv, DENV2 CPE)
COc1ccc(CN(C)C[C@@H]2Oc3ccc(NC(=O)Cc4ccccc4)cc3CC(=O)N([C@@H](C)CO)C[C@H]2C)cc1	none (no result: PglD inh, C2C12 statin)
CC(NC(=O)Nc1ccc(Cl)cc1)C1CCCO1 (stereo not given)	FGF22 binding 43 (no result: E-sel inducer, PglD inh, C2C12 statin)
